Series [1] in a line: Safety and tolerability evaluation. In kind it is in vivo, human. The essentials:
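Fasted healthy men and women (21) received a single oral 25 mg dose with 250 mL water in a double-blind two-period crossover (5-day inpatient stays, ≥7-day washout). Safety covered everyone given at least one dose. Twelve-lead ECG was taken predose and at 1, 2 and 24 h. Hematology, serum chemistry and urinalysis were done at admission and at ~24 and 72 h after ≥10 h fasting. Results were summarized by treatment.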

Series [2] relates to VMAT2. As to conditions: in vitro, rats; ref Teva Pharmaceuticals, data on file; cited from earlier work.
For series [3] the following is noted: pivotal randomized controlled study; cited from earlier work.
For series [4] the following is noted: cited from earlier work.
Setting [5] is: Study AUS‐SD‐809‐CTP‐06, single 25 mg dose.

Structures are written as SMILES.

With `COc1cc2c(cc1OC)[C@H]1CC(=O)[C@H](CC(C)C)CN1CC2` (racemic) [Tetrabenazine, cis‐rac –1,3,4,6,7,11b‐hexahydro‐9,10‐dimethoxy‐3‐(2‐methylpropyl)2H‐benzo[a]quinolizin‐2‐one], in series [1] (Study AUS‐SD‐809‐CTP‐06), the “Reported events of dizziness” value is reported as “three”. Also, in series [1] (setting [5]), the “Number of subjects with at least one treatment‐emergent adverse event (TEAE)” value was found to be 9, the “Percentage of subjects with at least one treatment‐emergent adverse event (TEAE)” value came to 45%, the Subjects with headache was determined as 15% and the Subjects with nausea is reported as 15%. Besides, the Subjects with somnolence in series [1] (setting [5]) was 10%. The “Tolerability of single doses” value in series [1] (both studies, incl. 14C‐labeled analogues) is on record as “well‐tolerated”. Moreover, the “Serious or severe TEAEs” value in series [1] (either study) was “no serious or severe TEAEs”. The “Clinical laboratory assessments, vital signs parameters, ECG measurements, physical examinations” value in series [1] (following either treatment) was “no clinically significant findings”. The “Effect of deuteration on binding to VMAT2” value in series [2] is “did not change the binding”. In addition, in series [3], the “Patients requiring dose reduction for intolerability” value was 44%. For the same compound, in series [4], the BDDCS classification entry is listed as “Class II”.

Values taken from paper PMC7359938 (Clinical and Translational Science, 2020).
